Results collected from several papers.
Lines come from different studies, so protocols differ.
Observed: cell growth or viability

Structure (SMILES)	cell line	assay	setting	measurement	result
Cc1c(Cc2ccccc2)c(=O)oc2c(C)c(OCC(=O)NN=Cc3ccc([N+](=O)[O-])cc3)ccc12	MDA-MB-231	MTT	125 µg/mL	viability	23.7%
CC(C)C[C@@H]1NC(=O)[C@@H](N(C)C(=O)[C@H](CC2CCC2)NC(=O)[C@@H]2C[C@@H](F)CN2C(=O)C2(C(F)(F)F)CC(F)(F)C2)CCCCNC(=O)C2(CC2)NC(=O)[C@H](Cc2cc(Cl)ccc2Cl)N(C)C1=O	NCI-H526	MTT	5 days	GI50	0.24 µM
C[C@@H]1CC[C@@H]([C@](C)(O)CNCc2ccccc2F)[C@H](OCc2ccccc2)C1	MDA-MB-231	MTT	30 µM, 72 h	inhibition	44.1%
C=CC(=O)NC1CCN(c2ncc3ncnc(Nc4ccc(Oc5ccc6c(c5)ncn6C)c(C)c4)c3n2)CC1	LCLC-103H			EC50	0.00282 µM
CCc1c(C)c2ccc(OCc3nnc(S)n3N)c(C)c2oc1=O	MDA-MB-231	MTT	1000 µg/mL	viability	5.38%
C[C@@H]1CC[C@@H]([C@](C)(O)CNCc2ccccc2)[C@H](OCc2ccccc2)C1	MDA-MB-231	MTT	10 µM, 72 h	inhibition	76.8%
CCNC(=S)NNC(=O)COc1ccc2c(C)c(CC)c(=O)oc2c1C	MDA-MB-231	MTT	62.5 µg/mL	viability	84.5%
CCCN1C(=O)[C@H](CC(C)C)NC(=O)[C@@H](N(C)C(=O)[C@H](CC2CCC2)NC(=O)[C@@H]2C[C@@H](F)CN2C(=O)[C@@](C)(O)C(F)(F)F)CCCCNC(=O)C2(CC2)NC(=O)[C@@H]1Cc1cc(Cl)ccc1Cl	NCI-H526	MTT	5 days	GI50	0.041 µM
CCc1c(C)c2ccc(OCC=Cc3ccccc3)c(C)c2oc1=O	MDA-MB-231	MTT	1000 µg/mL	viability	2.75%
C[C@@H]1CC[C@@H]([C@@](O)(CNCc2ccccc2)COCc2ccc(F)cc2)[C@H](OCc2ccc(F)cc2)C1	MDA-MB-231	MTT	30 µM, 72 h	inhibition	98.8%
Cc1c(C(=O)O)ccc2c3n(nc12)[C@@H]1[C@H](C3)N(CC2CC2)[C@@]2(C(=O)Nc3cc(Cl)ccc32)[C@H]1c1cccc(Cl)c1F	hTERT-RPE1			IC50	0.016 µM
O=C(C=Cc1ccccc1)Nc1cc(-c2ccnc(N3CCOCC3)c2)ccn1	MDA-MB-231	MTT	5 µM	inhibition	78.3%
COc1ccc(CNC[C@@](C)(O)[C@@H]2CC[C@@H](C)C[C@H]2OCc2ccccc2)cc1	MDA-MB-231	MTT	30 µM, 72 h	inhibition	83.5%
Cc1cccc(/C=C/C(=O)Nc2cc(-c3ccnc(N4CCC(O)CC4)c3)ccn2)c1	MDA-MB-231	MTT	5 µM	inhibition	75.6%
COc1cccc(CNC[C@@](C)(O)[C@@H]2CC[C@@H](C)C[C@H]2OCc2ccccc2)c1	MDA-MB-231	MTT	10 µM, 72 h	inhibition	36%
